For one assay, the target named is Acetylcholinesterase (Homo sapiens, UniProt P22303). Briefly: Inhibition of human recombinant AChE […] by Ellman's assay. For orientation: Ellman's reagent forms a yellow product with free thiols.
In assay [1] the target is T1, Cholinesterase (Homo sapiens, UniProt P06276). Briefly: Inhibition of human recombinant BuChE assessed as enzyme activity reversion at 100 uM by Ellman's assay.
Assay [2] concerns the target T1, Cholinesterase. The experiment in a line: Inhibition of human recombinant BuChE by Ellman's assay. In outline:
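Ellman assay at 25 °C with 125 pM recombinant human enzyme: AChE with acetylthiocholine iodide, BuChE with butyrylthiocholine, substrate at 0.53 mM. Buffer was 0.1 M phosphate pH 7.4 with 15 mM NaCl, NaN3, BSA and DTNB. Inhibitor was preincubated with enzyme for at least 30 min. Rate read at 414 nm for 20 min against an inhibitor-free 100% control. Generally at least triplicate; IC50 by nonlinear regression.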

For another assay, the species on record is Homo sapiens. Briefly: Selectivity ratio of IC50 for human recombinant BuChE to IC50 for human recombinant AChE.
Assay [3] addresses T1, Cholinesterase. The experiment in a line: Inhibition of human recombinant BuChE assessed as enzyme activity reversion at 10 uM by Ellman's assay.

Some results are limits rather than exact numbers.

T1 sequence (P06276 whole entry): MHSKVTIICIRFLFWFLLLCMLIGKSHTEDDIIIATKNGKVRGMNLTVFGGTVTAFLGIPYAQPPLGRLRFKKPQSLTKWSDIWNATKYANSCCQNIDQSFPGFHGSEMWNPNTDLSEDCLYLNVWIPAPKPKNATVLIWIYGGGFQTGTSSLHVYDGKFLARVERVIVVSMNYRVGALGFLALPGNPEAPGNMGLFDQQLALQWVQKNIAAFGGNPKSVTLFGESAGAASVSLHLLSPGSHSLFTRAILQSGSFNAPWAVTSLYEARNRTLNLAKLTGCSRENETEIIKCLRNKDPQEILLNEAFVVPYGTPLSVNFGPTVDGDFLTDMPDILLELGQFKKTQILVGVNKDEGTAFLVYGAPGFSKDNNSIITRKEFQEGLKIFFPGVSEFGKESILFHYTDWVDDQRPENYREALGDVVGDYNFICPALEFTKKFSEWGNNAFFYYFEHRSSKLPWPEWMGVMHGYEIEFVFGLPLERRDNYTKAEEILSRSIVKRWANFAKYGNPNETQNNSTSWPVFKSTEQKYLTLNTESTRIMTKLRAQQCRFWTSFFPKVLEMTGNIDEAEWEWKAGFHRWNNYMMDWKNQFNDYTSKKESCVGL
Chain of Acetylcholinesterase (P22303 whole entry): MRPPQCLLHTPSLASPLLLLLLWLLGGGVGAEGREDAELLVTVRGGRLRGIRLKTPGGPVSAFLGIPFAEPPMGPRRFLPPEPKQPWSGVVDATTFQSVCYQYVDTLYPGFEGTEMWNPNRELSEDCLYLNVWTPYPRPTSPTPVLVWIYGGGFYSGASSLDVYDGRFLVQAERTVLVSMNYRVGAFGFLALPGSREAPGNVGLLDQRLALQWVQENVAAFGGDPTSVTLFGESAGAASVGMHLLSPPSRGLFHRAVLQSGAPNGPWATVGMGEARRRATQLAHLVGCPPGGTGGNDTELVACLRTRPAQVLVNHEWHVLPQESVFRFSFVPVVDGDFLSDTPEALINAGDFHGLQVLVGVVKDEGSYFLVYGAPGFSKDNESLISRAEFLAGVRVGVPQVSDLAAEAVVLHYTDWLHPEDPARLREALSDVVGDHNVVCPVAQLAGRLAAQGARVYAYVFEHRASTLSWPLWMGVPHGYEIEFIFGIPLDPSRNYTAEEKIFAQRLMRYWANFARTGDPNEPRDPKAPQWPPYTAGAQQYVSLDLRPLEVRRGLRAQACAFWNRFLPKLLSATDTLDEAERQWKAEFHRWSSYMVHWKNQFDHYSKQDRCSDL

In general, IC50 refers to the midpoint of a concentration-inhibition curve. By inhibition is commonly meant the percentage by which the read-out fell short of the control. With `C#CCCCCCCN1CCc2cc(OC)c(OC)cc2C1c1cccc([N+](=O)[O-])c1` (centres undefined), at Acetylcholinesterase, the IC50 amounted to 8.08 µM. The inhibition on Cholinesterase [1] is under 1%.
For `CC1=CC2Cc3nc4cc(Cl)ccc4c(O)c3C(C1)C2` (racemic), the IC50 on Acetylcholinesterase came out at 14.7 µM.
As to `CCC1=CC2Cc3nc4ncccc4c(N)c3C(C1)C2` (racemic), the IC50 on Acetylcholinesterase was determined as 0.855 µM.
As to `CC1=CC2Cc3nc4cc(Cl)ccc4c(NCCN=[N+]=[N-])c3C(C1)C2` (racemic), the IC50 at Acetylcholinesterase is 0.00869 µM; on Cholinesterase [2] it was 2.35 µM. For the same compound, the Ratio IC50 in the assay listed under Homo sapiens came out at 270.
Turning to `CSc1n[nH]c2nc3c(c(N)c12)C1CC(C)=CC(C3)C1` (racemic), at Acetylcholinesterase, the half-maximal inhibitory concentration (IC50) was 50 µM.
For `CCC1=CC2Cc3nc4cc(OC)c(OC)cc4c(N)c3C(C1)C2` (racemic), the IC50 on Acetylcholinesterase was determined as 5.1 µM.
Take `COc1cc2nc3c(c(N)c2cc1OC)C1CC(C)=CC(C3)C1` (racemic): the IC50 at Acetylcholinesterase came to 11.7 µM.
Turning to `CC1=CC2Cc3nc4cc(Cl)ccc4c(NCCO)c3C(C1)C2` (racemic), on Acetylcholinesterase, the 50% inhibitory concentration (IC50) turned out to be 0.00966 µM.
Consider `CCC1=CC2Cc3nc4cc(Cl)ccc4c(NCCN=[N+]=[N-])c3C(C1)C2` (racemic), for which the IC50 at Acetylcholinesterase worked out at 0.0137 µM; on Cholinesterase [2], 0.824 µM. In addition, the Ratio IC50 in the assay listed under Homo sapiens amounted to 60.
For `CCC1=CC2Cc3nc4cc(Cl)ccc4c(Cl)c3C(C1)C2` (racemic), the 50% inhibitory concentration (IC50) at Acetylcholinesterase is 19.2 µM.
Take `CC1=CC2Cc3nc4oc(C5CCC5)nc4c(N)c3C(C1)C2` (racemic): on Acetylcholinesterase, the IC50 was 27.1 µM.
Regarding `CCCSc1nc2nc3c(c(N)c2s1)C1CC(C)=CC(C3)C1` (racemic), on Acetylcholinesterase, the half-inhibitory concentration (IC50) stood at 7.69 µM.
`C#CCCCCCCN1CCc2cc(OC)c(OC)cc2C1c1ccc([N+](=O)[O-])cc1` (centres undefined): at Acetylcholinesterase, the half-maximal inhibitory concentration (IC50) was 2.92 µM. The inhibition on Cholinesterase [1] is under 1%.
With `COc1cc2c(cc1OC)C(c1cccc([N+](=O)[O-])c1)N(CCCCCCc1cn(CCNc3c4c(nc5cc(Cl)ccc35)CC3C=C(C)CC4C3)nn1)CC2` (racemic), the concentration for half-maximal inhibition (IC50) at Acetylcholinesterase was found to be 0.00395 µM. Moreover, the Ratio IC50 in the assay filed under Homo sapiens was over 10000. Also, at Cholinesterase [3], the inhibition was 6%.
For `CC1=CC2Cc3nc4[nH]ncc4c(N)c3C(C1)C2` (racemic), the IC50 at Acetylcholinesterase is 50 µM.
For `CC1=CC2Cc3nc4cc(Cl)ccc4c(NCCCl)c3C(C1)C2` (racemic), the IC50 at Acetylcholinesterase turned out to be 0.0433 µM.
Regarding `CC1=CC2Cc3nc4cc(Cl)ccc4c(NC(=O)CCl)c3C(C1)C2` (racemic), the IC50 on Acetylcholinesterase was 2.51 µM.
For `CCC1=CC2Cc3nc4cnccc4c(N)c3C(C1)C2` (racemic), on Acetylcholinesterase, the half-maximal inhibitory concentration (IC50) came to 0.664 µM.
With `CCC1=CC2Cc3nc4cc(Cl)ccc4c(NCCO)c3C(C1)C2` (racemic), the IC50 worked out at 0.00675 µM at Acetylcholinesterase and 3.64 µM on Cholinesterase [2]. In the assay filed under Homo sapiens, the Ratio IC50 amounted to 540.
For `CC1=CC2Cc3nc4ncccc4c(N)c3C(C1)C2` (racemic), the IC50 on Acetylcholinesterase came out at 0.81 µM; at Cholinesterase [2] it was 0.342 µM. In the assay filed under Homo sapiens, the Ratio IC50 came to 0.4.
Consider `CCCSc1nc2nc3c(c(N)c2s1)C1CC(CC)=CC(C3)C1` (racemic), for which the 50% inhibitory concentration (IC50) at Acetylcholinesterase came to 7.27 µM.
On the same count and under the same terms, next, `CC1=CC2Cc3nc4oc(C5CC5)nc4c(N)c3C(C1)C2` (racemic): 50 µM; `CC1=CC2Cc3nc4cc(Cl)ccc4c(Cl)c3C(C1)C2` (racemic): 22.4 µM; `CCC1=CC2Cc3nc4cc(Cl)ccc4c(N)c3[C@@H](C1)C2` [HUPRINE X]: 0.0011 µM.
On the same count and under the same terms, to `CCC1=CC2Cc3nc4oc(C5CC5)nc4c(N)c3C(C1)C2` (racemic) belongs 50 µM; to `CC1=CC2Cc3nc4oc(C)c(C)c4c(N)c3C(C1)C2` (racemic), 4.78 µM; to `CCC1=CC2Cc3nc4oc(C)c(C)c4c(N)c3C(C1)C2` (racemic), 6.45 µM.
